ASAP1 GAP inh: ASAP1 ArfGAP inhibition. hit rate 0.19% among 360,000. ASAP1-stimulated ARF1 GTP hydrolysis, GDP FP detection. AID 624377. Q9ULH1. inhibition, % at 16.5 µM; in the data active means inhibition above about 25%;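 further: 0% = vehicle with enzyme and substrate and 100% = no enzyme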
Target sequence (Q9ULH1 325-724 limits assumed): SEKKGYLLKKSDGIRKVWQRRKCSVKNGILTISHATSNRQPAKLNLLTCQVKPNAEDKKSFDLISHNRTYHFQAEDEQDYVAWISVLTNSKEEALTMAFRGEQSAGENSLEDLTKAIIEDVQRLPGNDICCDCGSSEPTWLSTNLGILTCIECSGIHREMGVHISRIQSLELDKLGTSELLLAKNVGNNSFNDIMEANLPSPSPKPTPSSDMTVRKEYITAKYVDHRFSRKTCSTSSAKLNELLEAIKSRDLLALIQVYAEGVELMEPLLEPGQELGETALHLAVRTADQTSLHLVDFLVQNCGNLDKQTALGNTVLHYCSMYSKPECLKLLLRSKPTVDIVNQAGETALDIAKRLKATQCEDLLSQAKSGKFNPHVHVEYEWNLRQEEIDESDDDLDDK
PHOSPHO1 inh: blocks human PHOSPHO1 phosphatase activity; Q8TCT1; recombinant PHOSPHO1, absorbance phosphatase assay; inhibition, % at 13.3 µM; hit rate 1.1% among 290,000; AID 1565; in the data active means inhibition above about 60%
Target sequence (Q8TCT1 whole entry, looked up): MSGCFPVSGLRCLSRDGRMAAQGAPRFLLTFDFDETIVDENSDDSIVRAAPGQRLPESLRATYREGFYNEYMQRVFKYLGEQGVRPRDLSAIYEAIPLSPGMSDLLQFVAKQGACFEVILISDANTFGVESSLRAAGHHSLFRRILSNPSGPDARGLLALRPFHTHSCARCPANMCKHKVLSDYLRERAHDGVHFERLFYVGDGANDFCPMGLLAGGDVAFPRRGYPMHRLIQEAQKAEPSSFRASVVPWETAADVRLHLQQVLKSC
Calb FLC: C. albicans growth modulation with fluconazole; hit rate 0.57% among 300,000; growth inhibition, % (test concentration not listed); C. albicans CaCi-2 + fluconazole, Alamar Blue growth, 48 h;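 active means growth inhibition above about 58% in most replicates, limit read from the data, passing the limit was not always enough; inconclusive means exactly half the replicates above a set limit; inactive means most replicates below a set limit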;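 further: all wells also contain fluconazole at 8 µg/ml as a sub-toxic cotreatment; 0% = median of DMSO wells and 100% = median of geldanamycin control wells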
IMP-1 inh: blocks Pseudomonas aeruginosa IMP-1 metallo-beta-lactamase | purified IMP-1, nitrocefin hydrolysis, epi-absorbance fluorescence | inhibition, % at 5.6 µM | hit rate 0.45% among 290,000 | AID 1556;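 active means inhibition above the mean plus 3 SD of all compounds in the same screening run, cut at about 4.5% in these data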;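 further: 0% = IMP-1 with DMSO and 100% = DMSO wells lacking enzyme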
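Material – recombinant IMP-1 enzyme, purified · Amount – IMP-1 0.2 nM before substrate addition · Medium – HEPES buffer pH 7.1 with ZnSO4 and Brij 35 · Timing – 25 °C, 15 min preincubation, 25 min reaction · Measured by – plate fluorescence quenching by hydrolysis product, ex 480/em 530 nm · Read-out – percent enzyme inhibition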
ARFGAP1 inh: rat ARFGAP1 inhibition. Q62848. hit rate 0.26% among 360,000. inhibition, % at 16.5 µM. Arfgap1-stimulated ARF1 GTP hydrolysis, GDP FP detection. AID 651572;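 active means inhibition above a per-plate limit, mean inhibition of low control wells plus 3 SD, cut at about 25% in these data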;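 further: 0% = DMSO wells with enzyme and 100% = wells lacking Arfgap1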
Target sequence (Q62848 1-136 limits assumed): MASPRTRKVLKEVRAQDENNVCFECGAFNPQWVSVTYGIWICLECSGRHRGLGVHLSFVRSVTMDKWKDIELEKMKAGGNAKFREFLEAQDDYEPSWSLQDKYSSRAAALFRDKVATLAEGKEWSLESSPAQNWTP
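System: truncated rat Arfgap1 GAP domain / Benchmarks: high control wells lacking Arfgap1, low control full reaction with DMSO / Times: compound-enzyme preincubation 20 min, reaction 120 min, detection 60 min, 25 °C / Repeats: one replicate per compound / Also added: human ARF1(Δ1-17)-GTP substrate / Measured by: Tracer-displacement fluorescence polarization with EDTA stop, 620/688 nm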
VIM-2 inhibitor: blocks Pseudomonas aeruginosa VIM-2 metallo-beta-lactamase | inhibition, % at 5.6 µM | purified VIM-2, nitrocefin hydrolysis, epi-absorbance fluorescence | hit rate 0.89% among 290,000 | AID 1527;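 active means inhibition above the mean of all tested compounds plus 3 SD, cutoff set per screening run, cut at about 7.5% in these data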;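 further: red hydrolysis product quenches plate fluorescence so inhibitors raise well fluorescence; 0% = enzyme with DMSO and 100% = DMSO without enzyme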
Numbers without * were called inactive; ? = inconclusive; nt = no result given. This is a sample that favours compounds with a hit; in the whole collection about 2.6% have one here.

SMILES | ASAP1 GAP inh | PHOSPHO1 inh | Calb FLC | IMP-1 inh | ARFGAP1 inh | VIM-2 inhibitor
O=C(NCC[C@@H]1CC[C@@H](NC(=O)c2cnccn2)[C@@H](CO)O1)c1ccc2c(c1)OCO2 | 1.9 | nt | nt | nt | -9.4 | nt
C=CCn1c(O)c(N=O)c2cc(C)ccc21 | -3.2 | 36.3 | -2.5 | -2.4 | 0.2 | -0.7
Cc1cccc(-n2c(-c3ccoc3C)n[nH]c2=S)c1 | -3.5 | 8.7 | 9.2 | -1.3 | 5.2 | 9.1*
O=C1NC[C@@H](CCCCN2C[C@H](Cc3ccc(O)cc3)N(CCc3ccccc3)C(=O)C2=O)N(CCC2CCCCC2)C1=O | 8.5 | nt | nt | nt | 11.9 | nt
CCC1(c2ccc(Cl)cc2)NC(=S)N(c2ccc(C)c(C)c2)N1 (stereo unspecified) | -9.5 | 67.6* | -15.2 | -3.6 | -19.2 | -3.7
Cc1ccc(-c2nn3c(C)nnc3c3ccccc23)cc1S(=O)(=O)NC(C)c1ccccc1 (stereo unspecified) | -7.6 | 33.0 | 1.4 | 0.7 | 0.2 | 6.4
O=C(O)C1C=CCC(C(=O)O)C1 (stereo unspecified) | -11.9 | nt | nt | nt | 7.5 | nt
Cc1ccc(Nc2nc(NCc3ccco3)c3ccccc3n2)cc1 | 4.1 | -0.6 | 91.6* | 1.1 | 8.3 | -0.2
CC(=O)c1ccc(-n2c(-c3cc(-c4ccsc4)n[nH]3)n[nH]c2=S)cc1 | -11.8 | 64.7* | -2.6 | -1.5 | 1.9 | -2.1
CC(C)[C@H](NC(=O)c1ccccc1)C(=O)N1CCC[C@H]1C(=O)NCc1ccccc1 | -4.8 | nt | nt | nt | 4.2 | nt
Cc1cc(NC(=O)Cc2cn(C)c3ccccc23)ccc1Nc1cccnc1 | 1.2 | nt | nt | nt | 8.6 | nt
COc1ccccc1N1CC(C(=O)Nc2nnc(SCc3ccccn3)s2)CC1=O (stereo unspecified) | -5.5 | 4.4 | 1.8 | -1.1 | 10.4 | -1.5
COc1ccc(OC2C(=O)N(Cc3ccc4c(c3)OCO4)C2c2sccc2C)cc1 (stereo unspecified) | 0.1 | -8.6 | 93.3* | -2.1 | 5.9 | -1.7
CN1CCCCC(NC(=O)c2ccc3ccccc3c2)C1=O (stereo unspecified) | -3.5 | nt | nt | nt | 0.9 | nt
COc1ccc(Oc2nc(C(F)(F)F)nc3ccccc23)cc1 | 5.0 | -7.7 | 3.4 | -2.7 | -16.9 | 4.3
COCc1nnc(NC(=O)c2cc(Cl)ccc2OC)s1 | 6.7 | 14.0 | ? | -1.9 | -6.3 | -0.9
C=CCn1c(NC(=O)c2ccc(Br)o2)c(C(=O)OCC)sc1=S | 6.2 | 85.4* | 92.6* | -1.4 | 12.8 | -0.2
O=S(=O)(Nc1ccc2c3c(cccc13)CC2)c1ccc(F)cc1 | 13.4 | 20.2 | -5.0 | 7.8* | 5.8 | -0.3
CCOc1cc(/C=C2\SC(=O)N(c3ccc(O)cc3)C2=O)ccc1O | 9.1 | 37.1 | 24.8 | -1.8 | 0.1 | 10.2*
Cn1c(=O)c2c(c3ccccc31)OC(C)(C)C=C2 | 1.4 | nt | nt | nt | 3.2 | nt
COC(=O)Cc1c([C@H](C)[C@@H](OC)c2ccccc2Br)nnn1Cc1ccccc1 | -8.9 | nt | nt | nt | -4.7 | nt
CC(C)OC(=O)CSc1nnc(-c2ccc(C(C)(C)C)cc2)n1N | 7.3 | 66.7* | 10.5 | -7.0 | -0.2 | -4.0
COCCCNC(=O)C[C@H]1C[C@@]2(C(=O)OC)C(=C[C@H](C(C)(C)C)O[C@@H]2C)N(CCC2=CCCCC2)C1=O | -0.4 | nt | nt | nt | -6.9 | nt
COc1ccc(C=Nc2cccc3c(=O)[nH][nH]c(=O)c23)c2ccccc12 | 3.0 | 13.8 | 26.0 | 26.7* | 7.1 | -0.6
Cc1ccc(NC(=O)NNC(=O)c2cc3ccccc3cc2O)c(C)c1 | -0.5 | 33.5 | 81.8* | -2.9 | -5.8 | -1.8
SMILES | ASAP1 GAP inh | PHOSPHO1 inh | Calb FLC | IMP-1 inh | ARFGAP1 inh | VIM-2 inhibitor
CCCCCCCCN1C(=O)[C@@H](CC(=O)NCCCCc2ccccc2)C[C@@]2(C(=O)OC)C1=C[C@H](C(C)(C)C)O[C@@H]2C | 1.4 | nt | nt | nt | -3.5 | nt
COc1ccc(-c2cc(C(F)(F)F)n3ncc(C(=O)NCc4ccco4)c3n2)cc1 | 0.6 | 11.7 | 8.5 | -4.4 | 0.5 | 8.2*
COc1cc2ccccc2cc1C(=O)N/N=C/c1ccc2c(c1)OCO2 | 6.5 | 61.0* | 31.7 | -3.7 | 13.1 | -4.2
COc1ccccc1NC(=O)NCc1ccc(C)n1C | 6.2 | 2.5 | -6.7 | 2.1 | -2.5 | 10.6*
CC(C)NC(=O)CNc1ccc(C(F)(F)F)cc1[N+](=O)[O-] | 1.2 | 12.7 | 7.6 | -4.6 | 10.8 | -3.7
CCOC(=O)c1ccccc1Nc1cc(C)nc2nc(C)nn12 | -12.0 | -2.3 | 4.4 | -1.9 | -4.9 | 9.5*
CCNC(=O)C1(C)CCN(C(=O)c2ccc(OC(F)F)cc2)C1 (stereo unspecified) | -6.1 | nt | nt | nt | -10.1 | nt
CCc1ccc(NC(=O)NNC(=O)c2cc3ccccc3cc2O)cc1 | 3.9 | 14.2 | ? | -3.4 | 12.5 | -4.4
O=Nc1c(O)c2ccccc2c2ccccc12 | 5.3 | nt | 94.3* | nt | -4.6 | nt
COC(=O)C1=C(C)N(Cc2ccccc2C(F)(F)F)C(=NCc2ccc(OC)cc2)NC1c1ccc(Cl)cc1 (stereo unspecified) | 1.4 | nt | nt | nt | -4.7 | nt
O=C(NC1CCCCC1)c1[nH]c(C(F)(F)F)nc1-c1ccccc1 | 2.4 | nt | nt | nt | -4.3 | nt
Cc1nn(C)c(C)c1C1Nc2ccccc2C(=O)N1O (stereo unspecified) | -1.9 | 11.1 | 8.9 | -5.5 | -3.4 | -1.8
Cc1ccc(O)c(-c2cc3ccccc3[nH]2)c1 | 10.3 | 19.9 | 82.6* | -0.3 | 14.8 | -2.5
COc1cc(/C=N/NC(=O)c2cccc([N+](=O)[O-])c2)ccc1OCc1ccccc1 | 8.5 | 18.2 | 23.3 | -0.1 | -13.0 | -3.4
COC1(c2ccccc2)NC(=S)NN=C1c1ccccc1 (stereo unspecified) | -7.5 | 75.2* | 20.2 | -2.6 | 4.8 | -0.9
CC(C)(C)c1ccc(-c2nnc(SCC(=O)O)n2N)cc1 | -10.9 | 75.1* | -18.1 | -2.2 | -4.4 | -1.7
Cc1ccc(NC(=S)NC(=O)C2CC2)cc1Cl | -8.7 | 26.5 | 112.4* | -1.4 | 0.0 | -4.8
Nc1[nH]c(C(=O)c2ccccc2)c(-c2cccc3ccccc23)c1C(=O)NC1CCCCC1 | 7.3 | nt | nt | nt | 3.1 | nt
Cc1n[nH]c(=S)c2nn(-c3cccc(Cl)c3)c(C)c12 | -11.5 | -36.9 | 17.4 | -0.1 | -8.0 | 3.1
Cc1nc(-c2ccc([N+](=O)[O-])cc2)nc2[nH]ccc(=O)c12 | -9.9 | 28.3 | 7.2 | -0.3 | 8.4 | 9.7*
NC(=O)c1c(N)sc2c1CCC2 | 8.2 | 36.8 | nt | -3.6 | 2.6 | -3.5
CCc1ccccc1Nc1nc(-c2cccnc2)cs1 | 3.1 | 19.2 | 7.5 | -1.1 | 8.4 | 0.9
O=C(CCC(=O)Nc1ccccc1Cl)NNS(=O)(=O)c1ccc(Cl)cc1 | -4.5 | 31.3 | 110.6* | -2.6 | -3.1 | -3.0
CC(C)(C)NC(=O)C(c1ccc(C(F)(F)F)cc1)n1c(=O)c(-c2ccco2)nc2ccccc21 (stereo unspecified) | -1.1 | nt | nt | nt | -5.5 | nt
CC1(C(=O)Nc2ccc3c(c2)OCCO3)CSCC(=O)N1C1CC1 (stereo unspecified) | -5.3 | nt | nt | nt | -2.3 | nt

Screening results from PubChem BioAssay.
